Drawing on ChEMBL document CHEMBL1933017, “Synthesis and biological evaluation of some thiazolidinones as antimicrobial agents” (2012), this text covers zone of inhibition and MIC for three compounds.

≈ marks a conversion by molar mass, not a printed value.

Test [1] has as its system Staphylococcus aureus. As to the kind of experiment: Antibacterial activity against Staphylococcus aureus at 100 ug/disc after 24 hrs by disc diffusion method. In kind it is functional. The conditions noted are these: read-out: DIZ. In short, it runs like this:
(§1)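 Paper disc diffusion on autoclaved Mueller-Hinton agar poured 5 mm deep. Agar was swab-inoculated with 10⁵ CFU/mL suspension (0.5 McFarland). Discs 6.25 mm across were soaked in compound solution in DMSO (3.12–100 µg/mL) and plates incubated 24 h at (37 ± 1) °C. Read-out was inhibition zone (mm). DMSO control disc; ciprofloxacin or ketoconazole reference, 100 µg/disc. Mean of three independent experiments.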
A general note: In agar diffusion tests the substance spreads into inoculated agar from a disc or well.

The test system of test [2] is Proteus vulgaris. As to the kind of experiment: Antibacterial activity against Proteus vulgaris after 24 hrs by agar streak dilution method. In kind it is functional. Put shortly: (§2)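 MIC by agar streak dilution. Graded amounts of DMSO stock (100 μg/mL) were mixed into molten sterile nutrient agar and poured 4–5 mm deep. Serial concentrations spanned 3.12–100 µg/mL. Plates were inoculated with about 10⁵ CFU/mL of bacterial suspension and incubated at (37 ± 1) °C for 24 h. Each value is the mean of three independent experiments.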

The subject of test [3] is Candida albicans. As to the kind of experiment: Antifungal activity against Candida albicans after 48 hrs by agar streak dilution method. The format is functional. Put shortly: (§3)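 Fungal MIC by agar streak dilution on Sabouraud dextrose agar, poured 4–5 mm deep. Compound from a DMSO stock (100 μg/mL) was incorporated at serial concentrations of 3.12–100 µg/mL. Plates were inoculated with about 10⁵ CFU/mL of suspension and incubated at (37 ± 1) °C for 48 h. Each value is the mean of three independent experiments.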

Test [4] relates to Bacillus cereus. As to the kind of experiment: Antibacterial activity against Bacillus cereus after 24 hrs by agar streak dilution method. The format is functional. In short, it runs like this: as §2
Test [5] deals with Pseudomonas aeruginosa. As to the kind of experiment: Antibacterial activity against Pseudomonas aeruginosa at 100 ug/disc after 24 hrs by disc diffusion method. The format is functional. The note with it: read-out: DIZ. Put shortly:
as §1

Test [6] concerns Staphylococcus aureus. As to the kind of experiment: Antibacterial activity against Staphylococcus aureus after 24 hrs by agar streak dilution method. In kind it is functional. In short, it runs like this:
as §2

The test system of test [7] is Bacillus cereus. As to the kind of experiment: Antibacterial activity against Bacillus cereus at 100 ug/disc after 24 hrs by disc diffusion method. The format is functional. The conditions noted are these: read-out: DIZ. Put shortly: as §1
Test [8] relates to Salmonella typhi. As to the kind of experiment: Antibacterial activity against Salmonella Typhi after 24 hrs by agar streak dilution method. In kind it is functional, Salmonella enterica subsp. enterica serovar Typhi. The conditions noted are these: Salmonella enterica. In short, it runs like this:
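Agar streak dilution: DMSO stock (100 µg/mL) graded into molten sterile nutrient agar, poured 4–5 mm deep and solidified. Plates carry serial dilutions spanning 3.12–100 µg/mL. Applied ~10⁵ CFU/mL suspension, then incubated 24 h at (37 ± 1) °C. MIC read as the lowest inhibitory concentration; each value is the mean of three independent experiments.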

The test system of test [9] is Klebsiella pneumoniae. As to the kind of experiment: Antibacterial activity against Klebsiella pneumoniae at 100 ug/disc after 24 hrs by disc diffusion method. The note with it: read-out: DIZ. The format is functional. Put shortly:
as §1

Test [10] concerns Aspergillus fumigatus. As to the kind of experiment: Antifungal activity against Aspergillus fumigatus at 100 ug/disc after 24 hrs by disc diffusion method. The format is functional. The note with it: read-out: DIZ. Put shortly:
as §1

Test [11] concerns Salmonella typhi. As to the kind of experiment: Antibacterial activity against Salmonella Typhi at 100 ug/disc after 24 hrs by disc diffusion method. The note with it: Salmonella enterica, read-out: DIZ. In kind it is functional, Salmonella enterica subsp. enterica serovar Typhi. Put shortly: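 Paper disc diffusion on Mueller-Hinton agar poured 5 mm deep; 10⁵ CFU/mL suspension (0.5 McFarland) swabbed over surface. 6.25 mm filter paper discs soaked in compound in DMSO, incubated 24 h at (37 ± 1) °C; inhibition zone diameter in mm. DMSO disc as blank; ciprofloxacin 100 µg/disc as reference. Mean of three independent experiments.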

In test [12] the test system is Shigella flexneri. As to the kind of experiment: Antibacterial activity against Shigella flexneri at 100 ug/disc after 24 hrs by disc diffusion method. In kind it is functional. The conditions noted are these: read-out: DIZ. Put shortly:
as §1

Test [13] deals with Aspergillus fumigatus. As to the kind of experiment: Antifungal activity against Aspergillus fumigatus after 48 hrs by agar streak dilution method. In kind it is functional. Put shortly: as §3
The subject of test [14] is Proteus vulgaris. As to the kind of experiment: Antibacterial activity against Proteus vulgaris at 100 ug/disc after 24 hrs by disc diffusion method. In kind it is functional. The note with it: read-out: DIZ. Put shortly:
as §1

The test system of test [15] is Shigella flexneri. As to the kind of experiment: Antibacterial activity against Shigella flexneri after 24 hrs by agar streak dilution method. The format is functional. Put shortly:
as §2

For test [16], the system named is Aspergillus clavatus. As to the kind of experiment: Antifungal activity against Aspergillus clavatus at 100 ug/disc after 24 hrs by disc diffusion method. The conditions noted are these: read-out: DIZ. The format is functional. Put shortly: as §1
Test [17] concerns Aspergillus niger. As to the kind of experiment: Antifungal activity against Aspergillus niger after 48 hrs by agar streak dilution method. The format is functional. Put shortly:
as §3

For test [18], the system named is Candida albicans. As to the kind of experiment: Antifungal activity against Candida albicans at 100 ug/disc after 24 hrs by disc diffusion method. The format is functional. The note with it: read-out: DIZ. Put shortly: as §1
In test [19] the test system is Klebsiella pneumoniae. As to the kind of experiment: Antibacterial activity against Klebsiella pneumoniae […] after 24 hrs by agar streak dilution method. The format is functional.
Test [20] concerns Aspergillus niger. As to the kind of experiment: Antifungal activity against Aspergillus niger at 100 ug/disc after 24 hrs by disc diffusion method. The format is functional. The conditions noted are these: read-out: DIZ. Put shortly: as §1
For test [21], the system named is Escherichia coli. As to the kind of experiment: Antibacterial activity against Escherichia coli after 24 hrs by agar streak dilution method. The format is functional. In short, it runs like this:
as §2

The subject of test [22] is Pseudomonas aeruginosa. As to the kind of experiment: Antibacterial activity against Pseudomonas aeruginosa […] after 24 hrs by agar streak dilution method. In kind it is functional.
For test [23], the system named is Escherichia coli. As to the kind of experiment: Antibacterial activity against Escherichia coli at 100 ug/disc after 24 hrs by disc diffusion method. The note with it: read-out: DIZ. The format is functional. In short, it runs like this:
as §1

In test [24] the test system is Aspergillus clavatus. As to the kind of experiment: Antifungal activity against Aspergillus clavatus after 48 hrs by agar streak dilution method. In kind it is functional. Put shortly: as §3

As to `CCN1CCN(CC2SC(c3ccccc3)N(c3ccc(Nc4nc(Oc5cc(=O)n(C)c6ccccc56)nc(N(C)C)n4)cc3)C2=O)CC1` (configuration not stated), the zone of inhibition at 100 µg/disc in test [1] is 14 mm; in [5] it was 13 mm; in [7], 16 mm; in test [9], less than 10 mm; in test [10], less than 10 mm; in test [11], 16 mm. Also, the zone of inhibition at 100 µg/disc in [12] is 12 mm; in test [14], 15 mm; in test [16], less than 10 mm; in [18], 14 mm; in test [20], 12 mm; in [23], 22 mm. Also, the minimal inhibitory concentration (MIC) in test [2] was found to be 100 µg/mL (≈ 145 µM); in [3] it was 100 µg/mL (≈ 145 µM); in test [4], 100 µg/mL (≈ 145 µM); in test [6], 100 µg/mL (≈ 145 µM); in test [8], 50 µg/mL (≈ 72.3 µM); in test [13], 100 µg/mL (≈ 145 µM). The MIC was determined as 100 µg/mL (≈ 145 µM) in test [15]; 100 µg/mL (≈ 145 µM) in [17]; 100 µg/mL (≈ 145 µM) in [19]; 25 µg/mL (≈ 36.1 µM) in [21]; 100 µg/mL (≈ 145 µM) in test [22]; 100 µg/mL (≈ 145 µM) in [24].
Regarding `CCN1CCN(CC2SC(c3ccc(Cl)cc3Cl)N(c3ccc(Nc4nc(Oc5cc(=O)n(C)c6ccccc56)nc(N(C)C)n4)cc3)C2=O)CC1` (configuration not stated), the zone of inhibition at 100 µg/disc in [1] is 25 mm; in test [5], 21 mm; in test [7], 19 mm; in [9] it was 23 mm; in [10] it was 17 mm; in test [11] it was 15 mm. The zone of inhibition at 100 µg/disc was determined as 26 mm in test [12]; 20 mm in test [14]; 25 mm in test [16]; 28 mm in [18]; 28 mm in test [20]; 24 mm in test [23]. Further, the MIC in test [2] was 12.5 µg/mL (≈ 16.4 µM); in test [3], 12.5 µg/mL (≈ 16.4 µM); in [4], 12.5 µg/mL (≈ 16.4 µM); in [6], 6.25 µg/mL (≈ 8.22 µM); in [8], 50 µg/mL (≈ 65.7 µM); in [13], 25 µg/mL (≈ 32.9 µM). Further, the MIC was found to be 6.25 µg/mL (≈ 8.22 µM) in test [15]; 6.25 µg/mL (≈ 8.22 µM) in test [17]; 25 µg/mL (≈ 32.9 µM) in [19]; 12.5 µg/mL (≈ 16.4 µM) in [21]; 25 µg/mL (≈ 32.9 µM) in test [22]; 12.5 µg/mL (≈ 16.4 µM) in test [24].
`CCN1CCN(CC2SC(c3ccc(Cl)c(Cl)c3)N(c3ccc(Nc4nc(Oc5cc(=O)n(C)c6ccccc56)nc(N(C)C)n4)cc3)C2=O)CC1` (configuration not stated): the zone of inhibition at 100 µg/disc in [1] came out at 15 mm; in test [5], 23 mm; in [7], 17 mm; in [9] it was 19 mm; in test [10], 16 mm; in [11], 12 mm. For the same compound, the zone of inhibition at 100 µg/disc was 22 mm in [12]; 19 mm in test [14]; 19 mm in test [16]; 23 mm in test [18]; 21 mm in test [20]; 17 mm in test [23]. Also, the MIC in test [2] came out at 25 µg/mL (≈ 32.9 µM); in test [3], 25 µg/mL (≈ 32.9 µM); in test [4] it was 12.5 µg/mL (≈ 16.4 µM); in [6] it was 25 µg/mL (≈ 32.9 µM); in [8], 50 µg/mL (≈ 65.7 µM); in test [13] it was 50 µg/mL (≈ 65.7 µM). Also, the MIC in test [15] came to 12.5 µg/mL (≈ 16.4 µM); in [17], 25 µg/mL (≈ 32.9 µM); in test [19] it was 12.5 µg/mL (≈ 16.4 µM); in test [21] it was 25 µg/mL (≈ 32.9 µM); in test [22], 25 µg/mL (≈ 32.9 µM); in [24], 50 µg/mL (≈ 65.7 µM).

Usually MIC stands for the lowest concentration that inhibits growth of the organism. Lower therefore signals inhibition by little substance.
